Each block holds one compound with its values, some of them ahead of it.
Experiments:
[1] = target: C-C chemokine receptor type 2 (Homo sapiens, UniProt P41597); assay: Displacement of [125I]MCP1 from human CCR2 after 30 mins by gamma counter
[2] = target: C-C chemokine receptor type 2 (Mus musculus, UniProt P51683); assay: Displacement of [125I]MCP1 from mouse CCR2 after 30 mins by gamma counter
[3] = Protein binding in human serum assessed as unbound fraction; type: ADME, cell-free; details: read-out: PB
[4] = Cmax in CD-1 mouse at 10 mg/kg, po; type: ADME, organism-based; parameters: dose 10 mg/kg, route oral; details: in vivo
How it was run: (§1)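 CD-1 mice dosed intravenously at 5 mg/kg and orally at 10 mg/kg. Clearance, steady-state volume of distribution and half-life were taken from the iv arm. Cmax and AUC were taken from the po arm. Oral bioavailability was derived from the po and iv exposures.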

[5] = target: C-C chemokine receptor type 5 (Mus musculus, UniProt P51682); assay: Inhibition of mouse CCR5
CCR2 protein = target: T1, CCR2 protein (Macaca fascicularis, UniProt Q6Y3N0); assay: Inhibition of cynomolgus CCR2
T1 sequence (Q6Y3N0 whole entry): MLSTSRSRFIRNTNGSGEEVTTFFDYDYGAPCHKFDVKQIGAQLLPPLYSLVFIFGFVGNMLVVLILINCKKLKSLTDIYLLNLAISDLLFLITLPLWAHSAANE

[6] = target: T2, C-C chemokine receptor type 2 (Rattus norvegicus, UniProt O55193); assay: Inhibition of rat CCR2
T2 sequence (O55193 whole entry): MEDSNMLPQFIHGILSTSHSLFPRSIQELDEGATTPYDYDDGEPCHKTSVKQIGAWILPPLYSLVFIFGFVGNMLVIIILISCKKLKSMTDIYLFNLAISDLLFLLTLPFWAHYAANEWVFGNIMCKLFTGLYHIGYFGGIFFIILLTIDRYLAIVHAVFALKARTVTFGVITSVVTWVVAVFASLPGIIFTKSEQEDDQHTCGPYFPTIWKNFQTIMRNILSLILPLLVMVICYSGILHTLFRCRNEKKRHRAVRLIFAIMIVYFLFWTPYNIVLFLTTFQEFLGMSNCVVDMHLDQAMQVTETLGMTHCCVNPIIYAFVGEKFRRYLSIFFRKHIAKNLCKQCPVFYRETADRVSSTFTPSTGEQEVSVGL

[7] = AUC in BALB/c mouse at 10 mg/kg, po; type: ADME, organism-based; parameters: dose 10 mg/kg, route oral; details: plasma
[8] = target: T3, C-C chemokine receptor type 1 (Mus musculus, UniProt P51675); assay: Inhibition of mouse CCR1
T3 sequence (P51675 whole entry): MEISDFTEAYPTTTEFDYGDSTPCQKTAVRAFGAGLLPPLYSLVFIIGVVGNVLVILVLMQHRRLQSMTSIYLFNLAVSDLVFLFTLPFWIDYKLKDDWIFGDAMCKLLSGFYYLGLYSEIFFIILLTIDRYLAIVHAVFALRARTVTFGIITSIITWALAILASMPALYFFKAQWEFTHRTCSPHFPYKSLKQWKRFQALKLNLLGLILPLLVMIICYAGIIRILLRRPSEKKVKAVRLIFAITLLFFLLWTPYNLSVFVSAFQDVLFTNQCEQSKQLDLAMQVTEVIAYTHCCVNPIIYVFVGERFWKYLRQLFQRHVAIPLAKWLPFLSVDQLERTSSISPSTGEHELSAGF

[9] = target: Voltage-gated inwardly rectifying potassium channel KCNH2 (Homo sapiens, UniProt Q12809)
[10] = Protein binding in mouse serum assessed as unbound fraction; type: ADME, cell-free; details: read-out: PB
[11] = Cmax in BALB/c mouse at 10 mg/kg, po; type: ADME, organism-based; parameters: dose 10 mg/kg, route oral; details: in vivo
Mus musculus = assay: Volume of distribution at steady state in CD-1 mouse at 5 mg/kg, iv; type: ADME, organism-based; parameters: dose 5 mg/kg, route intravenous; details: in vivo; how it was run: as §1
[12] = Half life in CD-1 mouse at 5 mg/kg, iv; type: ADME, organism-based; parameters: dose 5 mg/kg, route intravenous; details: in vivo; how it was run: as §1
[13] = Clearance in CD-1 mouse at 5 mg/kg, iv; type: ADME, organism-based; parameters: dose 5 mg/kg, route intravenous; details: in vivo; how it was run: as §1
[14] = AUC in CD-1 mouse at 10 mg/kg, po; type: ADME, organism-based; parameters: dose 10 mg/kg, route oral; details: plasma; how it was run: as §1
[15] = Oral bioavailability in CD-1 mouse at 10 mg/kg, po; type: ADME, organism-based; details: in vivo; how it was run: as §1

C-C chemokine receptor type 2 (Mus musculus, UniProt P51683), sequence (P51683 whole entry): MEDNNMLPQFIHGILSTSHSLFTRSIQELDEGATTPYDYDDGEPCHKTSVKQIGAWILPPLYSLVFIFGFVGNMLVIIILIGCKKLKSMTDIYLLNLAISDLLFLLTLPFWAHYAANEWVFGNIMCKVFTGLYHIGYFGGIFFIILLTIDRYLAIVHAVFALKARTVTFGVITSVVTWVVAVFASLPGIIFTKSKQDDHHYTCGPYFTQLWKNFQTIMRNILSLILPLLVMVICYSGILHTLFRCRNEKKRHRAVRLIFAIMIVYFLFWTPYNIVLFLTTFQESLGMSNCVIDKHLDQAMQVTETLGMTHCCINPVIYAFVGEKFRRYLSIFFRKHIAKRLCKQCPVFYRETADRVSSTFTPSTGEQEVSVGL
C-C chemokine receptor type 2 (Homo sapiens, UniProt P41597), sequence (P41597 whole entry): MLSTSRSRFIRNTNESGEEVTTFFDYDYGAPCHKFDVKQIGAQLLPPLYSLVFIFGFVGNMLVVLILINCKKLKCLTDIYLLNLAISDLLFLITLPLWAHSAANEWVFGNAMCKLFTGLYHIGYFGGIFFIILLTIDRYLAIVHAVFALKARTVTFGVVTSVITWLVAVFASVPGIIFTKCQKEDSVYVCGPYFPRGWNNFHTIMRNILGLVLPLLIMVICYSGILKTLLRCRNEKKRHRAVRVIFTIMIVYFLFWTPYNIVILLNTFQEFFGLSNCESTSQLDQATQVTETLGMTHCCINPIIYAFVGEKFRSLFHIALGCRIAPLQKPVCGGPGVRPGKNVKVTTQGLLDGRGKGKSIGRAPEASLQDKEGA
Voltage-gated inwardly rectifying potassium channel KCNH2, sequence (Q12809 whole entry): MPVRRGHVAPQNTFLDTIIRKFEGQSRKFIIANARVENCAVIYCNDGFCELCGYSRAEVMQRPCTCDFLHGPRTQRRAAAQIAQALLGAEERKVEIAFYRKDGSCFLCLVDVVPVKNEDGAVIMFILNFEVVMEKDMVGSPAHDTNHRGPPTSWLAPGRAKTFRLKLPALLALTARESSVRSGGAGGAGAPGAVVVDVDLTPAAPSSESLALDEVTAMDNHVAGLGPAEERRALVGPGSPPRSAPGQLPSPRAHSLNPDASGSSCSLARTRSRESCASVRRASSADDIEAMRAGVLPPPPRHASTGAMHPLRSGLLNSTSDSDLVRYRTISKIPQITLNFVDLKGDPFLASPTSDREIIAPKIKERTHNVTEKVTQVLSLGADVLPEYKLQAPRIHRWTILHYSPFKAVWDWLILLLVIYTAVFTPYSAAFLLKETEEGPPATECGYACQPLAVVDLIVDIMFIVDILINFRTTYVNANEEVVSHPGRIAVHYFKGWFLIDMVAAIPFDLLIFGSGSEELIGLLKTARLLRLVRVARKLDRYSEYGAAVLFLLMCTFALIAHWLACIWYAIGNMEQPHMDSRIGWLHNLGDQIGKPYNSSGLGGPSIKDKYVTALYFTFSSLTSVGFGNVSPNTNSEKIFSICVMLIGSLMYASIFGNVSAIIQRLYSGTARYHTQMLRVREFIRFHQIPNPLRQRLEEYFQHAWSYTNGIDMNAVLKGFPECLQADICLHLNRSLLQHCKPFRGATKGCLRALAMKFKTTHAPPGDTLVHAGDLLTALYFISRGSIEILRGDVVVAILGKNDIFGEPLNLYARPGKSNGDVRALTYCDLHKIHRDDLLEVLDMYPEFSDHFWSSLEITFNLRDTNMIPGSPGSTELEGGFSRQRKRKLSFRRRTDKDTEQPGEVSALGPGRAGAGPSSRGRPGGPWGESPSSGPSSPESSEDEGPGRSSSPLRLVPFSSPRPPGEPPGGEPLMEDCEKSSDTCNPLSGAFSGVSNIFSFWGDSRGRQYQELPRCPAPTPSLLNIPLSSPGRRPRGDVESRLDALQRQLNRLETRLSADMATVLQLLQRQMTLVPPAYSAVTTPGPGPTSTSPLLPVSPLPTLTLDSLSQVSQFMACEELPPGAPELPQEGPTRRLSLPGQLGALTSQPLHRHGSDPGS
C-C chemokine receptor type 5, sequence (P51682 whole entry): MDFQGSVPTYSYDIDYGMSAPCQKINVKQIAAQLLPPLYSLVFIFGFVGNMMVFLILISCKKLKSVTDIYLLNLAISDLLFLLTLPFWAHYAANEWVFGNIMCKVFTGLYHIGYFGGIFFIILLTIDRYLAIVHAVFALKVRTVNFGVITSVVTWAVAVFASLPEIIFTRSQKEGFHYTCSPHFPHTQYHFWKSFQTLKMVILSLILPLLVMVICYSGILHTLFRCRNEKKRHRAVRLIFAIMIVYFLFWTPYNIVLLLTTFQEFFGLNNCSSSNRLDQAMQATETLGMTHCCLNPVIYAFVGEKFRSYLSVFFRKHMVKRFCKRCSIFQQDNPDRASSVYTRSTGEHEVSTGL

IC50 [1]: > 1000 nM
SMILES: O=C(CNC(=O)c1cccc(C(F)(F)F)c1)N[C@H]1CN([C@H]2CCC[C@@H](c3ccccc3)C2)C[C@@H]1O

IC50 [2]: 186 nM | IC50 [1]: 7.4 nM | fraction unbound [3]: 0.026
SMILES: O=C(CNC(=O)c1cccc(C(F)(F)F)c1)N[C@H]1CN([C@H]2CC[C@@H](c3ccccc3)CC2)C[C@@H]1O

IC50 [2]: 54 nM | IC50 [1]: 47 nM
SMILES: CCCCO[C@H]1CN([C@H]2CC[C@@H](c3ccccc3)CC2)C[C@@H]1NC(=O)CNC(=O)c1cccc(C(F)(F)F)c1

IC50 [2]: 10 nM | fraction unbound [10]: 0.18 | IC50 [1]: 2.3 nM | fraction unbound [3]: 0.26
SMILES: CCO[C@H]1CN([C@H]2CC[C@@](O)(c3ccccc3)CC2)C[C@@H]1NC(=O)CNC(=O)c1cccc(C(F)(F)F)c1

IC50 [1]: 120 nM
SMILES: O=C(CNC(=O)c1cccc(C(F)(F)F)c1)N[C@H]1CN([C@H]2CC[C@@H](c3ccccc3)C2)C[C@@H]1O

IC50 [1]: > 1000 nM
SMILES: O=C(CNC(=O)c1cccc(C(F)(F)F)c1)N[C@H]1CN([C@H]2CC[C@H](c3ccccc3)CC2)C[C@@H]1O

IC50 [1]: > 1000 nM
SMILES: O=C(CNC(=O)c1cccc(C(F)(F)F)c1)N[C@H]1CN([C@H]2CCC[C@H](c3ccccc3)C2)C[C@@H]1O

IC50 [2]: 51 nM | IC50 [1]: 17 nM
SMILES: O=C(CNC(=O)c1cccc(C(F)(F)F)c1)N[C@H]1CN([C@H]2CC[C@@H](c3ccccc3)CC2)C[C@@H]1OCc1ccccc1

The next lines start with the compound.

SMILES: O=C(CNC(=O)c1cccc(C(F)(F)F)c1)N[C@H]1CN(C2CCN(c3ccccc3)CC2)C[C@@H]1O
IC50 [1]: 649 nM

SMILES: CCCO[C@H]1CN([C@H]2CC[C@@H](c3ccccc3)CC2)C[C@@H]1NC(=O)CNC(=O)c1cccc(C(F)(F)F)c1
IC50 [2]: 1.9 nM | IC50 [1]: 2.9 nM

SMILES: CCO[C@H]1CN([C@H]2CC[C@@](O)(c3ccc4c(c3)OCO4)CC2)C[C@@H]1NC(=O)CNC(=O)c1cccc(C(F)(F)F)c1
Cmax [4]: 1890 nM | IC50 [5]: > 3000 nM | IC50 (CCR2 protein): 16 nM | IC50 [6]: 7.3 nM | AUC [7]: 3.89 µM·h | IC50 [8]: > 1000 nM | IC50 [9]: 13000 nM | fraction unbound [10]: 0.15 | Cmax [11]: 961 nM | Vdss (Mus musculus): 2.8 L/kg | fraction unbound [3]: 0.24 | half-life [12]: 1 h | clearance [13]: 85 mL/min/kg | AUC [14]: 2.66 µM·h | bioavailability [15]: 47%

SMILES: O=C(CNC(=O)c1cccc(C(F)(F)F)c1)N[C@H]1CN([C@H]2CC[C@H](c3ccccc3)C2)C[C@@H]1O
IC50 [1]: > 1000 nM

SMILES: CCO[C@H]1CN([C@H]2CC[C@@H](c3ccccc3)CC2)C[C@@H]1NC(=O)CNC(=O)c1cccc(C(F)(F)F)c1
IC50 [2]: 1.9 nM | fraction unbound [10]: 0.023 | IC50 [1]: 0.95 nM | fraction unbound [3]: < 0.005

SMILES: CCO[C@H]1CN([C@H]2CC[C@@](O)(c3ccc(C)cc3)CC2)C[C@@H]1NC(=O)CNC(=O)c1cccc(C(F)(F)F)c1
IC50 [2]: 2.1 nM | fraction unbound [10]: 0.079 | IC50 [1]: 2.3 nM
